Counter-ions that a name gives are not always drawn.
What follows are molecules tested against Sodium- and chloride-dependent GABA transporter 1 (Mus musculus, UniProt P31648) (assay: Inhibition of [3H]GABA uptake at mouse GAT1 expressed in D8 cells).
Format: cell-based
Summary of the method: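 D8 cells in RPMI1640 with 10% FBS grown to near confluence (~60,000 cells/well), rinsed with PBS, pre-incubated 10 min at rt in HBSS. Stopped by aspirating HBSS, three rapid cold PBS washes, cells solubilized in 2 N NaOH; uptake quantified by liquid scintillation counting.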

| Compound | IC50 [µM] |
| --- | --- |
| Cc1ccccc1C(c1cccc(C)c1C)[S+]([O-])CCN1CCC[C@@H](C(=O)O)C1 (stereo partly drawn) | 105 |
| O=C(O)[C@@H]1CCCN(CCCSC(c2ccccc2)c2ccccc2)C1 | 11.6 |
| Cc1ccc(C(SCCN2CCC[C@@H](C(=O)O)C2)c2ccc(C)cc2)cc1 | 240 |
| COc1ccc(C(SCCCN2CCC[C@@H](C(=O)O)C2)c2ccc(OC)cc2)cc1 | 120 |
| Cc1ccccc1C(SCCCN1CCC[C@@H](C(=O)O)C1)c1cccc(C)c1C (stereo partly drawn) | 16.9 |
| COc1ccc(C(c2ccc(OC)cc2)[S+]([O-])CCN2CCC[C@@H](C(=O)O)C2)cc1 (stereo partly drawn) | 589 |
| O=C(O)[C@@H]1CCCN(CC[S+]([O-])C(c2ccccc2)c2ccccc2)C1 (stereo partly drawn) | 0.92 |
| Cc1ccc(C(SCCCN2CCC[C@@H](C(=O)O)C2)c2ccc(C)cc2)cc1 | 15.8 |
| COc1ccc(C(SCCN2CCC[C@@H](C(=O)O)C2)c2ccc(OC)cc2)cc1 | 4800 |
| Cc1ccccc1C(SCCN1CCC[C@@H](C(=O)O)C1)c1cccc(C)c1C (stereo partly drawn) | 2130 |
| Cc1ccsc1C(=CCCN1CCC[C@@H](C(=O)O)C1)c1sccc1C [TIAGABINE HYDROCHLORIDE] | 0.08 |
| Cc1ccc(C(c2ccc(C)cc2)[S+]([O-])CCN2CCC[C@@H](C(=O)O)C2)cc1 (stereo partly drawn) | 1.18 |
| O=C(O)[C@@H]1CCCN(CCSC(c2ccccc2)c2ccccc2)C1 | 1600 |
